Experimental findings from ChEMBL document CHEMBL4257558, “Synthesis of dihydronaphthalene analogues inspired by combretastatin A-4 and their biological evaluation as anticancer agents” (Medchemcomm, 2018) are described below.

By GI50 is commonly meant the concentration that inhibits growth by half. A high value points to lower sensitivity of the cells. As usually defined, the inhibition is how much of the control response was suppressed. Higher therefore signals a response far below the control. The IC50 is the point on the concentration scale where inhibition reaches its midpoint. The low end stands for greater potency in that assay, the high end for weaker potency in that assay.

The structures appear in SMILES notation. Active and inactive are the calls of the source. The calls are words filed in the database; no cut-off is given here. Bounds are passed on as bounds.

Assay [1] relates to NCI-H460. As to the kind of experiment: Growth inhibition of human NCI-H460 cells after 48 hrs by SRB assay. In kind it is functional. As to conditions: NCI-H460, 48 h. In short, it runs like this: (§1)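 Cells plated at 7000–8000 per well in DMEM with 5% FBS/1% gentamicin, grown 24 h at 37 °C, 5% CO2. Compounds from 10 mg/mL DMSO stock added as serial dilutions; doxorubicin and paclitaxel as positive controls.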
In general terms: In SRB staining, fixed cells bind dye roughly in proportion to their protein.

In assay [2] the test system is SK-OV-3. As to the kind of experiment: Growth inhibition of human SKOV3 cells after 48 hrs by SRB assay. It counts as functional. The following applies: SK-OV-3, 48 h. An outline of the steps: as §1
The species entered for assay [3] is Bos taurus. As to the kind of experiment: Inhibition of [3H]colchicine binding to calf brain tubulin at 5 uM incubated for 10 mins by scintillation counting method relative to control. An outline of the steps:
(§2)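 Tubulin at 1.0 μM with 5.0 μM [3H]colchicine, 5% (v/v) DMSO and test compound at 1.0 or 5.0 μM. Binding-stabilizing buffer: 1.0 M monosodium glutamate (pH 6.6), 0.5 mg mL–1 BSA, 0.1 M glucose-1-phosphate, 1.0 mM MgCl2, 1.0 mM GTP. Incubated 10 min at 37 °C, stopped with ice-cold water, trapped on DEAE-cellulose filters and scintillation-counted. Counts corrected for filter binding without tubulin; percent inhibition versus no-inhibitor samples.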

For assay [4], the system named is DU-145. As to the kind of experiment: Growth inhibition of human DU145 cells after 48 hrs by SRB assay. It counts as functional. The following applies: DU-145, 48 h. An outline of the steps:
as §1

For assay [5], the species on record is Bos taurus. As to the kind of experiment: Inhibition of [3H]colchicine binding to calf brain tubulin at 1 uM incubated for 10 mins by scintillation counting method relative to control. An outline of the steps:
as §2

A short description of assay [6]: Inhibition of bovine brain tubulin polymerization preincubated for 15 mins followed by GTP addition and measured for 20 mins by spectrophotometric method. On the set-up: species or system Bos taurus. In short, it runs like this: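 Final mixture: 10 μM (1 mg/mL) bovine brain tubulin, 0.8 M monosodium glutamate pH 6.6, 4% DMSO, 0.4 mM GTP, varied compound concentrations. All components except GTP preincubated 15 min at 30 °C, chilled to 0 °C, GTP added, then jumped to 30 °C.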

For assay [7], the system named is MDA-MB-231. As to the kind of experiment: Vascular disrupting activity in luciferase expressing human MDA-MB-231 cells xenografted in BALB/c SCID mouse at 200 mg/kg, ip at 4 hrs by bioluminescence imaging method relative to control. In kind it is functional. In short, it runs like this:
(§3)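 Orthotopic tumors from 1 × 10^6 MDA-MB-231-luc cells in PBS/50% Matrigel injected into left upper mammary fat pad of BALB/c SCID mice. Dynamic BLI over 30 min after luciferin injection at baseline, then 4 and 24 h after IP dosing in saline (200 mg/kg in the mouse shown), with fresh luciferin each time; signal reduction expressed versus baseline.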
In general terms: In xenograft studies the graft and the host belong to different species.

Assay [8] relates to MDA-MB-231. As to the kind of experiment: Vascular disrupting activity in luciferase expressing human MDA-MB-231 cells xenografted in BALB/c SCID mouse at 200 mg/kg, ip at 24 hrs by bioluminescence imaging method relative to control. In kind it is functional. In short, it runs like this:
as §3

The test system of assay [9] is A549. As to the kind of experiment: Vascular disrupting activity in human A549 cells xenografted in T-cell deficient athymic homozygous nude rat assessed as reduction of blood flow at 15 mg/kg, ip after 2 hrs by color doppler ultrasound imaging method. In kind it is functional, organism-based. In short, it runs like this: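 Nude rat bearing subcutaneous leg A549 tumor (3 × 10^6 cells in serum-free medium with 50% Matrigel; tumor about 0.5 cm3). Under isoflurane, color-Doppler ultrasound performed before and 2 h after 15 mg/kg IP in 500 μl saline; tumor blood perfusion compared with baseline.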

`COc1ccc2c(c1O)CCC=C2C(=O)c1cc(OC)c(OC)c(OC)c1`: the figures for the GI50 in assay [1], in assay [2] and in [4] were 21.6 nM, 6.22 nM and 7.3 nM, respectively. The inhibition in assay [3] was 98%; in assay [5], 81%. This compound showed an IC50 in assay [6] of 1200 nM.

Regarding `COc1cc(C(=O)C2=CCCc3c2ccc(OC)c3OP(=O)([O-])[O-])cc(OC)c1OC.[Na+].[Na+]`, the GI50 came to 52.4 nM in [1], 12.9 nM in [2] and 12.6 nM in [4]. Further, the figures for the Activity in assay [7] and in assay [8] were 99% and 81%, respectively. The compound further gave an IC50 in assay [6] greater than 20000 nM.

As for `COc1cc(C2=CCCc3c2ccc(OC)c3OP(=O)(O)O)cc(OC)c1OC`, the GI50 stood at 3.73 nM in [1], 1.9 nM in assay [2] and 3.27 nM in assay [4]. The outcome in assay [9] was Active. The compound further displayed an IC50 in assay [6] greater than 20000 nM.
